From ChEMBL document CHEMBL3856284, “Discovery, design and synthesis of 6H-anthra[1,9-cd]isoxazol-6-one scaffold as G9a inhibitor through a combination of shape-based virtual screening and structure-based molecular modification” (Bioorg Med Chem, 2016) come the findings set out here.

The structures appear in SMILES notation. Activity calls are given as the source filed them. No cut-off for these calls is given here.

As usually defined, the IC50 is the concentration needed to halve the response being measured. As usually defined, the Tmax is the time from dosing to the highest level. One may read the Cmax as the peak of the concentration-time curve. The term half-life denotes how long it takes for the measured level to halve. A low value points to fast loss. A word on the bioavailability: it is the share of a dose that reaches the circulation, judged against a reference dose that is usually intravenous. A higher bioavailability goes with good availability.

Data set [1] deals with T1, Histone-lysine N-methyltransferase EHMT2 (Homo sapiens, UniProt Q96KQ7).
T1 sequence (Q96KQ7 whole entry): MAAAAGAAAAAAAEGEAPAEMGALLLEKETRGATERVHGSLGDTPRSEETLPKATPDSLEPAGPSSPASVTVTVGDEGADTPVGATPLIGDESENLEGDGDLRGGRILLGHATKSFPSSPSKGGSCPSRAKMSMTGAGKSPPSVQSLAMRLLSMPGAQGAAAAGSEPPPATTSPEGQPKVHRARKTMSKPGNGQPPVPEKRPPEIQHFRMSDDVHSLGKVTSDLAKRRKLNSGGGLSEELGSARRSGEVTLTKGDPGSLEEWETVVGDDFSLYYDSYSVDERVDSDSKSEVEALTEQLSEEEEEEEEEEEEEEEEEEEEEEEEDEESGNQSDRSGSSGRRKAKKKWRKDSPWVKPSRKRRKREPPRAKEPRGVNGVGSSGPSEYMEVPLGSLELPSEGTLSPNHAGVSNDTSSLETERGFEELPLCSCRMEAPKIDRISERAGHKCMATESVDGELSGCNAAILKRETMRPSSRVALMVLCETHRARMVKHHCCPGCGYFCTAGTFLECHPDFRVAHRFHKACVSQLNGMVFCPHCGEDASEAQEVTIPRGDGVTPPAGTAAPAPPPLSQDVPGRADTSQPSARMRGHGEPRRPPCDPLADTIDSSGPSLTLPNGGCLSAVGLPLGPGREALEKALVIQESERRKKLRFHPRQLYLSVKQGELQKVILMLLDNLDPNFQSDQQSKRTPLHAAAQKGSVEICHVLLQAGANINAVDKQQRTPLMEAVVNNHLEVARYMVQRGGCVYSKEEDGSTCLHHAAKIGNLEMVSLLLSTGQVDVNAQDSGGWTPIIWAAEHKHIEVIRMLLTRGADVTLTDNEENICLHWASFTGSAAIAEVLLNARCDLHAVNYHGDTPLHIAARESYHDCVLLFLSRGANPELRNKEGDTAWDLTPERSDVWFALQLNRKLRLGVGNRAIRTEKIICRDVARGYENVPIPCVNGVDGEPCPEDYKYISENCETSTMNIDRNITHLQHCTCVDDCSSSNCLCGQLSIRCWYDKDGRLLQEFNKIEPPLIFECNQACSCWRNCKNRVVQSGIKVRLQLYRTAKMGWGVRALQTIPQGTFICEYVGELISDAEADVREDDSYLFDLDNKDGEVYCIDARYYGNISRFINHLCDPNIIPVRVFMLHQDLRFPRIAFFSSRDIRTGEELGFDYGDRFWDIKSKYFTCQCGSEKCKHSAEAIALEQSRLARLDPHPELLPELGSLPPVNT
Description: Inhibition of G9a (unknown origin) using biotinylated-histone H3 (1 to 21 residues)/S-adenosyl-methionine as substrate/methyl donor after 3 hrs by AlphaScreen assay. The gist of the method:
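AlphaScreen G9a assay. Compounds were first screened at 10 µM. IC50 came from concentration-response curves of ten escalating concentrations (0.1 nM–10 µM), using two independent experiments, reported as mean ± SD.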

Data set [2] can be described thus: Antiproliferative activity against human HCT116 cells assessed as inhibition of cell viability after 72 hrs by MTT assay. Type of data set: functional, cell-based. Conditions: HCT-116, 72 h. A general note: Tetrazolium assays rely on reduction of a dye to a coloured formazan, in cell work by metabolically active cells.
Data set [3] in a line: Antiproliferative activity against human MCF7 cells assessed as inhibition of cell viability after 72 hrs by MTT assay. To be noted: MCF7, 72 h. Type of data set: functional, cell-based.
Data set [4] deals with MCF7. Description: Induction of necrosis in human MCF7 cells at 8 uM after 24 hrs by inverted light microscopic method. Type of data set: functional, cell-based. The gist of the method:
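MCF-7 cells were incubated 24 h with 2, 4 or 8 µM compound, with an untreated group as control. Cell morphology (distortion, blebbing, shrinkage, rounding, necrosis) was examined under an inverted light microscope at ×200.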

Data set [5] relates to MCF7. In words: Induction of apoptosis in human MCF7 cells assessed as late apoptotic cells at 2 uM after 48 hrs by annexin V staining-based flow cytometric analysis (reference value: 11%). Type of data set: functional. (In general: A flow cytometer gives signals particle by particle.)
The subject of data set [6] is MCF7. Description: Induction of apoptosis in human MCF7 cells assessed as early apoptotic cells at 4 uM after 48 hrs by annexin V staining-based flow cytometric analysis (reference value: 0.5%). The class given is functional.
Data set [7] concerns MCF7. Description: Induction of apoptosis in human MCF7 cells assessed as necrotic cells at 4 uM after 48 hrs by annexin V staining-based flow cytometric analysis (reference value: 5.65%). Type of data set: functional.
Data set [8] concerns MCF7. Description: Induction of apoptosis in human MCF7 cells assessed as late apoptotic cells at 8 uM after 48 hrs by annexin V staining-based flow cytometric analysis (reference value: 11%). The class given is functional.
The test system of data set [9] is MCF7. In words: Induction of apoptosis in human MCF7 cells assessed as necrotic cells at 8 uM after 48 hrs by annexin V staining-based flow cytometric analysis (reference value: 5.65%). The class given is functional.
The subject of data set [10] is Mus musculus. Description: Tmax in mouse at 10 mg/kg, iv after 2 mins to 24 hrs by LC-MS/MS analysis. Conditions: in vivo.
For data set [11], the system named is Mus musculus. In words: Cmax in mouse at 10 mg/kg, iv after 2 mins to 24 hrs by LC-MS/MS analysis. Conditions: in vivo.
Data set [12] deals with Mus musculus. In words: Half life in mouse at 10 mg/kg, iv after 2 mins to 24 hrs by LC-MS/MS analysis. To be noted: in vivo.
Data set [13] relates to Mus musculus. Description: Oral bioavailability in mouse at 10 mg/kg after 5 mins to 24 hrs by LC-MS/MS analysis. To be noted: in vivo.
The test system of data set [14] is Mus musculus. In words: Volume of distribution in mouse at 10 mg/kg, po after 5 mins to 24 hrs by LC-MS/MS analysis. To be noted: in vivo.
For data set [15], the system named is Mus musculus. In words: Volume of distribution in mouse at 10 mg/kg, iv after 2 mins to 24 hrs by LC-MS/MS analysis. To be noted: in vivo.

Turning to `O=C1c2ccccc2-c2onc3c(N4CCCCC4)cc(NCCN4CCCC4)c1c23`, the IC50 was 2.18 µM in [1], 3.18 µM in data set [2] and 4.52 µM in data set [3]. Also, the outcome with MCF7 [4] was Active. Further, the Activity with MCF7 [5] is given as 18.25%; in the data set on MCF7 [6] it was 0.8%; with MCF7 [7] it was 3.1%; in the data set with MCF7 [8], 30.05%; in the data set with MCF7 [9] it was 0.75%. Besides, the Tmax in the data set on Mus musculus [10] is 7.2 min. Besides, the Cmax with Mus musculus [11] came to 188 ng/mL. Also, in the data set on Mus musculus [12], the half-life is 6.9 h. In the data set with Mus musculus [13], this compound registered a bioavailability of 55.5%. Besides, the results for the Vd in the data set with Mus musculus [14] and in the data set on Mus musculus [15] were 90.7 L/kg and 80.2 L/kg, respectively.
